Source: ChEMBL document CHEMBL1140207, “A small molecule inhibitor, 1,2,4,5-benzenetetraamine tetrahydrochloride, targeting the y397 site of focal adhesion kinase decreases tumor growth” (J Med Chem, 2008)
Active and inactive are the calls of the source. No cut-off for these calls is given here.

Columns and labels:
BT-474 [1] = experiment: Effect on human BT474 cell survival assessed as cell detachment at 100 to 200 uM after 24 hrs by hemocytometer; assay type: functional
Method in brief: (§1)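 BT474 cells treated at a range of doses; detached cells counted on a hemacytometer; means ± standard errors of three independent experiments, versus untreated cells.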

[2] = target: Protein-tyrosine kinase 2-beta (Homo sapiens) (UniProt Q14289); experiment: Inhibition of recombinant full length Pyk2 autophosphorylation expressed in baculovirus by SDS-PAGE
Method in brief: (§2)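 In vitro autophosphorylation: 0.1 μg purified recombinant FAK or Pyk-2 with γ-32P-ATP and varying inhibitor doses, 10 min at room temperature; three independent experiments.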

BT-474 [3] = experiment: Inhibition of human BT474 cells adhesion on collagen coated plates after 3 hrs by crystal violet staining
[4] = Effect on human MCF10A cell survival assessed as cell detachment at 100 uM after 24 hrs by hemocytometer; assay type: ADME, cell-based; settings: mcf-10a
Method in brief: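 Normal breast MCF10A cells were treated with a range of compound doses. Detached cells were counted on a hemacytometer, and values are means ± standard errors of three independent experiments.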

[5] = target: Vascular endothelial growth factor receptor 3 (Homo sapiens) (UniProt P35916); experiment: Inhibition of VEGFR3 phosphorylation in human BT474 cells at 100 uM after 24 hrs by Western blotting; assay type: cell-based; settings: BT-474
[6] = target: Focal adhesion kinase 1 (Homo sapiens) (UniProt Q05397); experiment: Inhibition of FAK-Y397 phosphorylation in human BT474 cells at 100 uM after 24 hrs by Western blotting; assay type: cell-based; settings: BT-474
Method in brief: (§3)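 BT474 cells treated 100 μM for 24 h; Western blot with Y397-FAK and Y118-paxillin antibodies, total FAK, paxillin and β-actin as expression/loading references.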

Paxillin (Homo sapiens) [7] = target: Paxillin (Homo sapiens) (UniProt P49023); experiment: Inhibition of paxillin-Y118 phosphorylation in human BT474 cells at 100 uM after 24 hrs by Western blotting; assay type: cell-based; settings: BT-474; method in brief: as §3
BT-474 [8] = experiment: Induction of necrosis in non-apoptotic human BT474 cells after 24 hrs by propidium iodide staining based Zeiss fluorescent microscope; assay type: functional, cell-based
Method in brief: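 BT474 cells treated at 10 and 100 μM, collected, stained 10 min with propidium iodide (10 μg/ml) for dead necrotic cells plus Hoechst (10 μg/ml) for nuclei; examined by fluorescence microscopy.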

BT-474 [9] = experiment: Effect on human BT474 cell survival assessed as cell detachment at 50 uM after 24 hrs by hemocytometer; assay type: functional; method in brief: as §1
[10] = target: Focal adhesion kinase 1 (Homo sapiens) (UniProt Q05397); experiment: Inhibition of recombinant FAK domain (411 to 686 amino acids) without N terminal domain containing Y397 site at 1 uM
Method in brief: (§4)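 Commercial kinase profiling panel: recombinant enzymes (including FAK kinase domain 411-686 a.a.) tested with 1 μM compound, 10 μM ATP and kinase substrates; % inhibition versus untreated; mean ± SE of two independent experiments.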

[11] = target: Focal adhesion kinase 1 (Homo sapiens) (UniProt Q05397); experiment: Inhibition of recombinant full length FAK autophosphorylation expressed in baculovirus by SDS-PAGE; method in brief: as §2
BT-474 [12] = experiment: Induction of apoptosis in human BT474 cells assessed as cleavage of 89 kDa PARP after 24 hrs by Western blotting
[13] = target: PI3-kinase p110-delta/p85-alpha (Homo sapiens) (UniProt P27986+O00329); experiment: Inhibition of recombinant PI3 kinase p110delta/p85-alpha subunit at 1 uM; method in brief: as §4
BT-474 [14] = experiment: Cytotoxicity against human BT474 cells assessed as decrease in cell viability after 24 hrs by MTT assay; assay type: functional, cell-based
Method in brief: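 BT474 breast cancer cells exposed to a range of doses for 24 h; viability by MTT; mean of triplicate determinations ± SD versus untreated cells.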

[15] = target: Platelet-derived growth factor receptor alpha (Homo sapiens) (UniProt P16234); experiment: Inhibition of recombinant PDGFRa at 1 uM; method in brief: as §4
BT-474 [16] = experiment: Inhibition of human BT474 cells adhesion on collagen coated plates at 100 uM after 3 hrs by crystal violet staining
[17] = target: Focal adhesion kinase 1 (Homo sapiens) (UniProt Q05397); experiment: Inhibition of total FAK autophosphorylation in human BT474 cells at 100 uM after 24 hrs by Western blotting; assay type: cell-based; settings: BT-474
Method in brief: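 BT474 lysates immunoprecipitated with FAK antibody, blotted with phosphotyrosine antibody, then stripped and reprobed for FAK.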

[18] = target: Focal adhesion kinase 1 (Homo sapiens) (UniProt Q05397); experiment: Inhibition of FAK-Y397 phosphorylation in human BT474 cells at 100 uM by Western blotting; assay type: cell-based; settings: BT-474, TDE = time-dependent effect
Method in brief: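 BT474 cells given 100 μM for 1–24 h; Y397-FAK and total FAK normalized to β-actin by densitometry, expressed relative to untreated; three independent experiments, mean ± SE.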

BT-474 [19] = experiment: Inhibition of tumor growth in human BT474 cells xenografted in mouse assessed as reduction in tumor weight at 30 mg/kg administered daily for 5 days per week measured after 23 days; assay type: functional, organism-based; set-up: dose 30 mg/kg
Method in brief: (§5)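 BT474 cells injected subcutaneously into mice (5 per group); dosing at 30 mg/kg daily, 5 days per week, starting the day after injection; untreated mice as controls.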

[20] = target: Focal adhesion kinase 1 (Homo sapiens) (UniProt Q05397); experiment: Inhibition of FAK-Y397 phosphorylation in human BT474 cells after 24 hrs by Western blotting; assay type: cell-based; settings: BT-474
Method in brief: (§6)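 BT474 cells treated at different doses; Western blot for Y397-FAK then total FAK, plus Y402-Pyk-2; β-actin for loading.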

BT-474 [21] = experiment: Cytotoxicity against human BT474 cells assessed as decrease in cell viability at 100 uM after 24 hrs by MTT assay; assay type: functional, cell-based
Method in brief: (§7)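 Cells given each compound at 100 μM for 24 h, then MTT viability assay; known FAK inhibitor 1a used as reference control.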

[22] = target: Protein-tyrosine kinase 2-beta (Homo sapiens) (UniProt Q14289); experiment: Inhibition of Pyk2-Y402 phosphorylation in human BT474 cells at 100 uM after 24 hrs by Western blotting; assay type: cell-based; settings: BT-474; method in brief: as §6
Mus musculus [23] = experiment: Inhibition of tumor growth in human BT474 cells xenografted in mouse assessed as animal death at 30 mg/kg administered daily for 5 days per week measured after 23 days; assay type: organism-based, BT-474; set-up: dose 30 mg/kg; settings: in vivo, 552 h
Method in brief: (§8)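 BT474 breast cancer cells were injected subcutaneously into 5 mice. Dosing at 30 mg/kg started the day after injection and was given daily, 5 days per week. Five untreated mice served as controls.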

BT-474 [24] = experiment: Effect on human BT474 cell survival assessed as cell detachment after 24 hrs by hemocytometer; assay type: functional, cell-based; method in brief: as §1
[25] = target: Proto-oncogene tyrosine-protein kinase Src (Homo sapiens) (UniProt P12931); experiment: Inhibition of c-Src phosphorylation in human BT474 cells at 100 uM after 24 hrs by Western blotting; assay type: cell-based; settings: BT-474
BT-474 [26] = experiment: Induction of apoptosis in human BT474 cells at 50 to 100 uM after 24 hrs by […] staining; assay type: functional
Method in brief: (§9)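 BT474 cells treated 24 h at various doses; apoptotic nuclei scored by Hoechst staining; means ± SD of four independent experiments versus untreated cells.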

MCF7 = experiment: Cytotoxicity against human MCF7 cells assessed as decrease in cell viability at 100 uM after 24 hrs by MTT assay; assay type: functional, cell-based; method in brief: as §7
[27] = target: Hepatocyte growth factor receptor (Homo sapiens) (UniProt P08581); experiment: Inhibition of recombinant Met at 1 uM; method in brief: as §4
HT-29 = experiment: Cytotoxicity against human HT-29 cells assessed as decrease in cell viability at 100 uM after 24 hrs by MTT assay; assay type: functional, cell-based
C8161 = experiment: Cytotoxicity against human C8161 cells assessed as decrease in cell viability at 100 uM after 24 hrs by MTT assay; assay type: functional, cell-based
Method in brief: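 Cells from breast cancer and melanoma lines were exposed to compound for 24 h and viability was read by MTT assay. A reference FAK inhibitor served as the control.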

A549 = experiment: Cytotoxicity against human A549 cells assessed as decrease in cell viability at 100 uM after 24 hrs by MTT assay; assay type: functional, cell-based
[28] = target: Protein-tyrosine kinase 2-beta (Homo sapiens) (UniProt Q14289); experiment: Inhibition of recombinant Pyk2 at 1 uM; method in brief: as §4
BT-474 [29] = experiment: Induction of apoptosis in human BT474 cells assessed as cleavage of 89 kDa PARP at 100 uM after 24 hrs by Western blotting; assay type: functional, cell-based
Method in brief: (§10)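 BT474 cells treated at various doses; lysates immunoblotted with PARP antibody, scoring cleaved 89 kDa fragment.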

Mus musculus [30] = experiment: Inhibition of tumor growth in human BT474 cells xenografted in mouse assessed as animal weight loss at 30 mg/kg administered daily for 5 days per week measured after 23 days; assay type: organism-based, BT-474; set-up: dose 30 mg/kg; settings: in vivo, 552 h; method in brief: as §8
T47D = experiment: Cytotoxicity against human T47D cells assessed as decrease in cell viability at 100 uM after 24 hrs by MTT assay; assay type: functional, cell-based; method in brief: as §7
BT-474 [31] = experiment: Effect on human BT474 cell survival assessed as cell detachment at 10 uM after 24 hrs by hemocytometer; assay type: functional; method in brief: as §1
[32] = target: Proto-oncogene tyrosine-protein kinase Src (Homo sapiens) (UniProt P12931); experiment: Inhibition of recombinant c-Src at 1 uM; method in brief: as §4
[33] = target: Focal adhesion kinase 1 (Homo sapiens) (UniProt Q05397); experiment: Inhibition of recombinant full length FAK-mediated GST-paxillin […] expressed in baculovirus by SDS-PAGE
Method in brief: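 Purified recombinant FAK (0.1 μg) with GST-paxillin substrate, γ-32P-ATP and varying inhibitor doses, 10 min at room temperature.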

BT-474 [34] = experiment: Inhibition of tumor growth in human BT474 cells xenografted in mouse assessed as tumor volume at 30 mg/kg administered daily for 5 days per week measured after 23 days; assay type: functional, organism-based; set-up: dose 30 mg/kg; method in brief: as §5
[35] = target: RAF proto-oncogene serine/threonine-protein kinase (Homo sapiens) (UniProt P04049); experiment: Inhibition of recombinant c-RAF at 1 uM; method in brief: as §4
[36] = target: Insulin-like growth factor 1 receptor (Homo sapiens) (UniProt P08069); experiment: Inhibition of recombinant IGF1R at 1 uM; method in brief: as §4
BT-474 [37] = experiment: Induction of apoptosis in human BT474 cells assessed as cleavage of 89 kDa PARP at 1 uM after 24 hrs by Western blotting; assay type: functional, cell-based; method in brief: as §10
[38] = target: Epidermal growth factor receptor (Homo sapiens) (UniProt P00533); experiment: Inhibition of recombinant EGFR at 1 uM; method in brief: as §4
[39] = target: Vascular endothelial growth factor receptor 3 (Homo sapiens) (UniProt P35916); experiment: Inhibition of recombinant Flt4 at 1 uM; method in brief: as §4
BT-474 [40] = experiment: Induction of apoptosis in human BT474 cells assessed as presence of apoptotic nuclei at 100 uM after 24 hrs by […] staining; assay type: functional, cell-based; method in brief: as §9
BT-474 [41] = experiment: Effect on human BT474 cell survival assessed as cell detachment at 100 uM after 24 hrs by hemocytometer; assay type: functional; method in brief: as §1
Paxillin (Homo sapiens) [42] = target: Paxillin (Homo sapiens) (UniProt P49023); experiment: Inhibition of paxillin phosphorylation in human BT474 cells at 100 uM after 24 hrs by Western blotting; assay type: cell-based; settings: BT-474

Chain of Focal adhesion kinase 1 (Homo sapiens) (Q05397 2-1052 limits assumed): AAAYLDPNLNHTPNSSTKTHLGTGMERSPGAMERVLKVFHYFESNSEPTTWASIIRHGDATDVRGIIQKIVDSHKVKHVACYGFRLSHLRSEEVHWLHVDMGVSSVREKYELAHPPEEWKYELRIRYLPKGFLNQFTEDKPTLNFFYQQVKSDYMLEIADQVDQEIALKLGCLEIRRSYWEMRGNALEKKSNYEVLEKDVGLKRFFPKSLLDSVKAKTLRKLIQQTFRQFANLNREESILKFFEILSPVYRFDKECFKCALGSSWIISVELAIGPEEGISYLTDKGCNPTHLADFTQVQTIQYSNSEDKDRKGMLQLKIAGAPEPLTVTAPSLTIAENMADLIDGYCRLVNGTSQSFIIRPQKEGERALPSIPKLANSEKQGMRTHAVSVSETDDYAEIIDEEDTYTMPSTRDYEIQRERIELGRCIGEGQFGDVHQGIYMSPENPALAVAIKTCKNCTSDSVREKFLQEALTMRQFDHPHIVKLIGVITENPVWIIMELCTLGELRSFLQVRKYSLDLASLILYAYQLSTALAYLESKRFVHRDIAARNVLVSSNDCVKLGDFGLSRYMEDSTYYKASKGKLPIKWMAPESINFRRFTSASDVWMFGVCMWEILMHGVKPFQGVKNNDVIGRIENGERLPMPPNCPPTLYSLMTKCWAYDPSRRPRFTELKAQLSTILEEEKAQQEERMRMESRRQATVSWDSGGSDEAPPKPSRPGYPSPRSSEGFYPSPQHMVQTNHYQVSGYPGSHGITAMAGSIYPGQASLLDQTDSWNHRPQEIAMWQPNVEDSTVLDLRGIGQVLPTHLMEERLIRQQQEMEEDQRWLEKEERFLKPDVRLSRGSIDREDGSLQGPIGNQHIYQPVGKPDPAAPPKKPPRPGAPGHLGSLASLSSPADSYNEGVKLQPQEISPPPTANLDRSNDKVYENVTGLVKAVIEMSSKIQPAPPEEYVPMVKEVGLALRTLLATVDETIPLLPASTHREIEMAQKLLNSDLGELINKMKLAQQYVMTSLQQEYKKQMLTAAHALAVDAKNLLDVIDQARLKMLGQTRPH
Chain of Protein-tyrosine kinase 2-beta (Homo sapiens) (Q14289 whole entry, looked up): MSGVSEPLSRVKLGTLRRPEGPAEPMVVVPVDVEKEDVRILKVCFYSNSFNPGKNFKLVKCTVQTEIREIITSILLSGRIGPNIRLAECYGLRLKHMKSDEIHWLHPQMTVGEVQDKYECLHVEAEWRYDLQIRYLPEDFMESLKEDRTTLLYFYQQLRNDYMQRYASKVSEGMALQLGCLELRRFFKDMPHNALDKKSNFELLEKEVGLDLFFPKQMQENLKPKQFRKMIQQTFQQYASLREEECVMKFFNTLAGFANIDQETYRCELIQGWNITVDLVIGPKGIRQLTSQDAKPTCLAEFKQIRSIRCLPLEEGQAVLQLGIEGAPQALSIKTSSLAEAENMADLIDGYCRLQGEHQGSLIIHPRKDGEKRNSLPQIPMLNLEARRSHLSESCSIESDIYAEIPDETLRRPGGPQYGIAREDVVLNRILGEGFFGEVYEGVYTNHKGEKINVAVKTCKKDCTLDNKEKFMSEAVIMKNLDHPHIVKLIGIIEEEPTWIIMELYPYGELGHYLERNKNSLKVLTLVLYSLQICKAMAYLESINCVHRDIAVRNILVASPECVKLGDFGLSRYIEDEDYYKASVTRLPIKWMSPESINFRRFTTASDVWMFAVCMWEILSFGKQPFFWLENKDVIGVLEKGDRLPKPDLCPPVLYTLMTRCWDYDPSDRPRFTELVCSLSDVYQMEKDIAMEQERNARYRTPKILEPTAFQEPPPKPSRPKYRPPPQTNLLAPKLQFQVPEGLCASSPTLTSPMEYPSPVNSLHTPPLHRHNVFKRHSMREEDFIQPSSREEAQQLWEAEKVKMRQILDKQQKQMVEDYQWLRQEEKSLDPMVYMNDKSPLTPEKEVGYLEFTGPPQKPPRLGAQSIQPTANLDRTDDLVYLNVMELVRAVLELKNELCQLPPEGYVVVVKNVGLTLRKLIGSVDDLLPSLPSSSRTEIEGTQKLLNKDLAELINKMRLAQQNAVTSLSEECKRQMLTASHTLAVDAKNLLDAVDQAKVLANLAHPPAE
Chain of Paxillin (Homo sapiens) (P49023 whole entry): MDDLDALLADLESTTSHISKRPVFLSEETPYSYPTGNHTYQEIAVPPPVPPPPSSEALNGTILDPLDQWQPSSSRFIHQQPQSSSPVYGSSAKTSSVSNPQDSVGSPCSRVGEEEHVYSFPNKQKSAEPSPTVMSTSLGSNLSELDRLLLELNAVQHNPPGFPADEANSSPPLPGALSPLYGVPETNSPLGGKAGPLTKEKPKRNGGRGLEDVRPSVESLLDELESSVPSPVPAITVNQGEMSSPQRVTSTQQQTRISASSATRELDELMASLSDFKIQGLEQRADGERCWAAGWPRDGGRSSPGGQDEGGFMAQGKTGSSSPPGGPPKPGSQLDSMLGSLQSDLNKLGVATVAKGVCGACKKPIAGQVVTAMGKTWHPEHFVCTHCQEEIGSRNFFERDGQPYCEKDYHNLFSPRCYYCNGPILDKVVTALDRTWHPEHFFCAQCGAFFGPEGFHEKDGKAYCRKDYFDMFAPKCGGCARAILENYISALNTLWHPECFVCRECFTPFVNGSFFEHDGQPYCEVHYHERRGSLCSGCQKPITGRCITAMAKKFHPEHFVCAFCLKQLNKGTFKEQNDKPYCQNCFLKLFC
Chain of Proto-oncogene tyrosine-protein kinase Src (Homo sapiens) (P12931 2-536 limits assumed): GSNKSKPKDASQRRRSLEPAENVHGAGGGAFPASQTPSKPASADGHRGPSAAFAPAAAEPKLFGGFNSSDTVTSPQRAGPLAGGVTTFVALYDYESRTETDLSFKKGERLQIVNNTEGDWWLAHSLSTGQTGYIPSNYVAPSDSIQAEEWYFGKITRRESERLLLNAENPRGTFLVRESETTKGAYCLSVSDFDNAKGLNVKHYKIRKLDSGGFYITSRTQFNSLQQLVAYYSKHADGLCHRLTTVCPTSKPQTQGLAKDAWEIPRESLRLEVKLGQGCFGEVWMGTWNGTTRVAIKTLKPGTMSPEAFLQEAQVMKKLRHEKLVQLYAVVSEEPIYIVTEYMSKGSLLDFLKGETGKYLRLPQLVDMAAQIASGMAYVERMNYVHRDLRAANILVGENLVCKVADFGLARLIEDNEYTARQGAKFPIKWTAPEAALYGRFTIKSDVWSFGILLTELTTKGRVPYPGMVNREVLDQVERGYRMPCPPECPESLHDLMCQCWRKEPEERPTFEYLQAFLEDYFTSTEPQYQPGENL
Chain of Vascular endothelial growth factor receptor 3 (Homo sapiens) (P35916 whole entry): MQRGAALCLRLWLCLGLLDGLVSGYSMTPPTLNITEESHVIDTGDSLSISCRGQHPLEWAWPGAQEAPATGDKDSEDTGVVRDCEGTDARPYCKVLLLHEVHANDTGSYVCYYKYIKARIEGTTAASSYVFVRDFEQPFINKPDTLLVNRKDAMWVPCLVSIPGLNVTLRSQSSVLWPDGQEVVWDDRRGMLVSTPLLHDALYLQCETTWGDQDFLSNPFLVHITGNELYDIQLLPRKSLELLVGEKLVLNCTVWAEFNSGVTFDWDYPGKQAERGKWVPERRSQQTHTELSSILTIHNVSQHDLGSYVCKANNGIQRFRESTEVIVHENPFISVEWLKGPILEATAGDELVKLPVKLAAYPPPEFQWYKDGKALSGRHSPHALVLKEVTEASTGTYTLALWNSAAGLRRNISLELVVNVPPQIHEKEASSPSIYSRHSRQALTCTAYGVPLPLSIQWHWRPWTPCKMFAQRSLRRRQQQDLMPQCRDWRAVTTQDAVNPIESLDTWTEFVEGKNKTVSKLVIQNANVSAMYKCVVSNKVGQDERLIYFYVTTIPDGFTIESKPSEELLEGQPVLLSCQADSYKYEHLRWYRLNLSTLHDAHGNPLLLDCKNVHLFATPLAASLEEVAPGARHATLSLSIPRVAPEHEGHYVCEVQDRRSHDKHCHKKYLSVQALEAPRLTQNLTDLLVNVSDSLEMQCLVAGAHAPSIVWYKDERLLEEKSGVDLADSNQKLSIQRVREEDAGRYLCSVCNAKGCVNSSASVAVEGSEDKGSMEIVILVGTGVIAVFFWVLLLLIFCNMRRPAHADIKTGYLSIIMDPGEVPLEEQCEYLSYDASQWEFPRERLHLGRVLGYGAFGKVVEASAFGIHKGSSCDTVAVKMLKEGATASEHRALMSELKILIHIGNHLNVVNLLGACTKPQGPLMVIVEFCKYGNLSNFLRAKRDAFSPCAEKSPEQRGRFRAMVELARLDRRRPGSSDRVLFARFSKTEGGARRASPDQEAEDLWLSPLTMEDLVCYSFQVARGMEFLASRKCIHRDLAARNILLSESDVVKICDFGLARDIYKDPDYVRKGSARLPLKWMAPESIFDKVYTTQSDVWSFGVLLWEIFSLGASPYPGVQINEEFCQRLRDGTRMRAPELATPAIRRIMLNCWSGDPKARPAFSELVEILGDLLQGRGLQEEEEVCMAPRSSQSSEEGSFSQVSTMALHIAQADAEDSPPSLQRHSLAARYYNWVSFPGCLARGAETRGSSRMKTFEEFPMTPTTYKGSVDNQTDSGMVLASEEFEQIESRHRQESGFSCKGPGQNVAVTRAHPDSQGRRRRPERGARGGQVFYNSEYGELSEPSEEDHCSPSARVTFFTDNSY

Cl.Nc1cc(N)c(N)cc1N
Activity (BT-474 [1]): 64%
Activity [2]: inactive
Activity (BT-474 [3]): Dose-dependent effect
Activity [4]: 15%
Activity [5]: inactive
Activity [6]: Active
Activity (Paxillin (Homo sapiens) [7]): Active
Activity (BT-474 [8]): Dose-dependent effect
Activity (BT-474 [9]): 38%
Activity [10]: inactive
Activity [11]: Dose-dependent effect
Activity (BT-474 [12]): Active
Activity [13]: inactive
Activity (BT-474 [14]): Dose-dependent effect
Activity [15]: inactive
Activity (BT-474 [16]): Active
Activity [17]: Active
Activity [18]: tde
Activity (BT-474 [19]): Active
Activity [20]: Dose-dependent effect
Activity (BT-474 [21]): Active
Activity [22]: inactive
Activity (Mus musculus [23]): Non-toxic
Activity (BT-474 [24]): Dose-dependent effect
Activity [25]: inactive
Activity (BT-474 [26]): <5%
Activity (MCF7): Active
Activity [27]: inactive
Activity (HT-29): Active
Activity (C8161): Active
Activity (A549): Active
Activity [28]: inactive
Activity (BT-474 [29]): inactive
Activity (Mus musculus [30]): Non-toxic
Activity (T47D): Active
Activity (BT-474 [31]): 8%
Activity [32]: inactive
Activity [33]: Dose-dependent effect
Activity (BT-474 [34]): Active
Activity [35]: inactive
Activity [36]: inactive
Activity (BT-474 [37]): inactive
Activity [38]: inactive
Activity [39]: inactive
Activity (BT-474 [40]): inactive
Activity (BT-474 [41]): 64%
Activity (Paxillin (Homo sapiens) [42]): Active

Brc1ccc(C[N+]23CN4CN(CN(C4)C2)C3)cc1
Activity (C8161): Active
